Sampled rows, rich in hits. Any-hit rate of the full collection: about 1.5%.
EBI2 antag – EBI2 receptor antagonists, beta-arrestin recruitment, primary screen, cell-based, luminescence, 7a,25-OHC stimulation, uHTS; G-protein coupled receptor 183 (Homo sapiens), P32249; 7a,25-OHC stimulated; inhibition, % at 5 µM; actives 0.81% (n = 360,000); AID 651636, 2012; in the data active means inhibition above about 38%;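 further: enzyme fragment complementation signal reports receptor beta-arrestin coupling in cells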
Target sequence (P32249 whole entry, looked up, the tested form may be a part): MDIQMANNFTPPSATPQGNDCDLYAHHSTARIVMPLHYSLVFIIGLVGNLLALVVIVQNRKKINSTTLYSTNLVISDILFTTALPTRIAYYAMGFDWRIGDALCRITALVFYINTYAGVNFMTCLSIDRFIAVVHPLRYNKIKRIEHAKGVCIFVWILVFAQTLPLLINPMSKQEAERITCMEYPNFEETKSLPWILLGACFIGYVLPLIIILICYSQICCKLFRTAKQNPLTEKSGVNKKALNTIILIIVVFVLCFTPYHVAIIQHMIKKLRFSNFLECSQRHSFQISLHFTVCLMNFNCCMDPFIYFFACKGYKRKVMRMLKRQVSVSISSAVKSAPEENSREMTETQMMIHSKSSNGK
APJ antagonist – antagonists of human apelin receptor APJ, primary screen, CHO-K1 cells, beta-arrestin complementation, luminescence | AID 2521, 2010 | P35414 | actives 0.32% (n = 330,000) | inhibition, % at 20 µM;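 active means inhibition above about 40% at 20 µM, limit read from the data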;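 further: cells challenged with 10 nM apelin-13 agonist together with compound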
APJ ag – agonists of human apelin receptor APJ, primary screen, CHO-K1 cells, PathHunter beta-arrestin, luminescence; activation, % at 20 µM; 0% DMSO wells, 100% apelin; P35414; actives 0.11% (n = 330,000);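 active means activation more than six SD over the plate average, tested at 20 µM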
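Assay system: engineered CHO-K1 APJ arrestin reporter cells; Amount: 1000 CHO-K1 reporter cells seeded per well; Dosing: one dose, 20 µM compound, 1% DMSO; Times: compound stimulation 90 min at 25 °C, detection 60 min; Measured by: luminescent beta-gal fragment complementation, chemiluminescent substrate; Read-out: APJ–arrestin association signal; Controls: DMSO vs Apelin-13 10 nM.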
CXCR6 block – CXCR6 receptor inhibitors, primary screen, cell-based, beta-arrestin, luminescence, CHO-K1 PathHunter, 1536-well; inhibition, % at 20 µM; actives 0.36% (n = 360,000); AID 602244, 2012; in the data active means inhibition above about 34%, passing the limit was not always enough;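 further: antagonist mode with CXCL16 agonist at 10 nM final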
CCR6 antag – CCR6 receptor antagonists, primary screen, cell-based, CHO-K1, luminescence, beta-arrestin, uHTS | C-C chemokine receptor type 6 (Homo sapiens), P51684 | inhibition, % at 20 µM | actives 0.49% (n = 340,000) | AID 493098, 2011 | CHO-K1 CCR6 PathHunter beta-arrestin, CCL20-stimulated;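 active means compounds whose inhibition of the agonist-driven luminescence signal at 20 µM reaches about 50%, limit read from the data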;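 further: cells stimulated with CCL20 at 14 nM final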
APJ antag confirm – APJ antagonists blocking beta-arrestin recruitment, confirmation, cell-based, luminescence, single concentration, uHTS hits | actives 66% (n = 950) | antagonist mode | inhibition, % at 20 µM | AID 2766, 2010 | shares compounds with APJ antagonist; in the data active means inhibition above about 50%
Large screens that a line does not name were inactive (follow-up assays come after a bar, where shown).

O=C(NCc1cccc(F)c1)Nc1nnc([C@H]2C[C@H](O)[C@@H](CO)O2)s1	none (no result: APJ antagonist, APJ ag, CCR6 antag)
Cc1cc(Br)cn2c(Cc3ccsc3)c(-c3ccc(F)cc3)nc12	none (no result: APJ antagonist, APJ ag, CCR6 antag)
Cc1nn(-c2ccccc2)c(C)c1/C=N/NC(=O)c1cc(-c2cccs2)[nH]n1	none
O=C(Nc1c(C(=O)N2CCCCC2)cnn1-c1ccccc1)c1ccccc1F	APJ antagonist 62 | APJ antag confirm inactive
Cc1c(C#N)c(O)n(CCO)c(=O)c1N=Nc1ccc(S(N)(=O)=O)cc1	none
Cc1cc(C)cc(N(CC(=O)NCCSc2ccccn2)S(=O)(=O)c2ccccc2)c1	APJ antagonist 43 | APJ antag confirm inactive
CN1C(=O)/C(=C/c2cc(N=Nc3ccccc3)ccc2O)SC1=S	EBI2 antag 47, APJ antagonist 60, CXCR6 block 51, CCR6 antag 74 | APJ antag confirm 105
O=C1C=CC(n2cc(F)c(=O)[nH]c2=O)O1 (configuration not stated)	none (no result: APJ antagonist, APJ ag, CCR6 antag)
C=CCn1c(C2CC2)n[nH]c1=S	none
O=C(COC(=O)c1ccco1)c1ccc(S(=O)(=O)N2CCCCC2)cc1	APJ antagonist 57 | APJ antag confirm 65
Cc1cccc(N2CCN(C3C(=O)Nc4ccccc4-n4nnnc43)CC2)c1C (configuration not stated)	none (no result: APJ antagonist, APJ ag, CXCR6 block, CCR6 antag)
COc1ccc(CN2CCN(C(=O)c3cccs3)CC2)cc1	none
CC1CCC(C(C)C)C(NC(=O)c2ccncc2)C1 (configuration not stated)	none (no result: APJ antagonist, APJ ag, CCR6 antag)
CC(C)(C)c1ccc(C(=O)NNC(=S)NC(=O)c2cccnc2)cc1	none
Cc1ccc(C(=O)CNc2ccccc2)cc1	APJ antagonist 44, CXCR6 block 47, CCR6 antag 83 | APJ antag confirm 110
COc1cc(C(=O)NC(=S)Nc2ccc([N+](=O)[O-])cc2C)cc(OC)c1OC	APJ antagonist 43 | APJ antag confirm 65
O=C(Sc1cccc2cccnc12)c1ccccc1Br	EBI2 antag 49, APJ antagonist 52 (no result: CCR6 antag) | APJ antag confirm 85
Cc1ccccc1NC(=O)CCC(=O)OCC(=O)c1cccc([N+](=O)[O-])c1	APJ antagonist 56.2, CCR6 antag 54.1 | APJ antag confirm 98.1
COc1ccc(NC(=O)c2cc(-c3ccc(C)o3)nc3ccccc23)c(OC)c1	none
O=C(OCc1cnc(Cl)s1)c1ccccc1Cl	none
CN(C)CCN(Cc1ccco1)C(=O)c1cc2c(Cl)nc3ccccc3c2s1	APJ antagonist 41 | APJ antag confirm 69
C/C(=N\O)C(=O)C(CN1CCCCC1)CN1CCCCC1	APJ antagonist 42, CCR6 antag 51 | APJ antag confirm inactive
O=C1C=C(c2ccc(Oc3ccccc3)cc2)C[C@@H](c2ccc(Cl)cc2)C1	none
CCNC(=S)NNc1nnc(-c2ccccc2)c(-c2ccccc2)n1	APJ antagonist 49 | APJ antag confirm 90
CC1=C(C(=O)N2CCOCC2)CC(CC(=O)NCCCCc2ccccc2)C(=O)N1Cc1ccc(C(C)(C)C)cc1 (configuration not stated)	none (no result: APJ antagonist, APJ ag, CCR6 antag)
O=C(COC(=O)c1ccc(Br)o1)c1ccc(S(=O)(=O)N2CCCCC2)cc1	APJ antagonist 68, CXCR6 block 44, CCR6 antag 64 | APJ antag confirm 90
Cc1ccc(C(=O)CNc2ccccc2C)cc1	APJ antagonist 76, CXCR6 block 58, CCR6 antag 86 | APJ antag confirm 120
COc1cc(/C=C2\SC(c3ccc(C)cc3)=NC2=O)cc(OC)c1O	APJ antagonist 56, CCR6 antag 65 | APJ antag confirm 77
O=[N+]([O-])c1cc(S(=O)(=O)Nc2cccc(Cl)c2)ccc1N/N=C/c1ccc(N2CCOCC2)cc1	APJ antagonist 48, CCR6 antag 50 | APJ antag confirm 96
Cc1ccc(C(=O)CNc2cccc([N+](=O)[O-])c2)cc1	APJ antagonist 55 | APJ antag confirm inactive
O=C(COC(=O)c1cccnc1)c1ccc(Cl)c(Cl)c1	APJ antagonist 84.7, CCR6 antag 81.0 | APJ antag confirm 77.8
[O-]/C(=C(\C(=S)Nc1ccccc1F)[n+]1ccccc1)c1ccc(OC(F)F)cc1	APJ antagonist 48 | APJ antag confirm inactive
O=C(COc1ccccc1)OCC(=O)c1ccc(S(=O)(=O)N2CCCCC2)cc1	APJ antagonist 85, CXCR6 block 42, CCR6 antag 68 | APJ antag confirm 116
Nc1nc2c(c(=O)[nH]1)C(c1ccccc1)C1=C(N2)c2ccccc2C1=O (configuration not stated)	APJ antagonist 45.4 | APJ antag confirm inactive
C[C@@H]1CN([C@@H](C)CO)S(=O)(=O)c2ccc(Br)cc2O[C@@H]1CN(C)C(=O)NC1CCCCC1	none (no result: APJ antagonist, APJ ag, CCR6 antag)
COc1ccccc1NC(=O)CCC(=O)OCC(=O)c1ccc(C)c([N+](=O)[O-])c1	APJ antagonist 50.2 | APJ antag confirm 62.0
COc1ccc2c(c1)C(=O)[C@H](O)[C@@H](c1ccc(OC)c(Br)c1)O2	APJ antagonist 58.0, CCR6 antag 61.5 (no result: EBI2 antag, CXCR6 block) | APJ antag confirm 102.8
COC(=O)C1=C(C)N(Cc2ccc(C)cc2)C(=O)/C1=C\c1cc(OC)c(OC)c(OC)c1	none
O=C(C[N+]1(CC#Cc2ccccc2)CCOCC1)c1ccc(Cl)cc1	APJ antagonist 89.8, CXCR6 block 41.9, CCR6 antag 62.0 | APJ antag confirm 107.7
NNc1nc(-c2ccccc2)cc(-c2ccccc2)n1	APJ antagonist 97, CXCR6 block 45, CCR6 antag 63 | APJ antag confirm 122
O=C(NC1CCCC1)C(C1CC1)n1c(-c2ccncc2)nc2ccccc21 (configuration not stated)	none (no result: APJ antagonist, APJ ag, CXCR6 block, CCR6 antag)
CCC[N+](CC#Cc1ccccc1)(CCC)CC(=O)c1ccc(Cl)cc1	APJ antagonist 59.8 | APJ antag confirm 53.2
CCOC(=O)c1ccc(Nc2nc(C)cc(C)n2)cc1	none (no result: APJ antagonist, APJ ag)
CC(C)OCCCn1c(=N)c(S(=O)(=O)c2ccccc2)cc2c(=O)n3ccccc3nc21	APJ antagonist 43 | APJ antag confirm inactive
Cc1ccc(C(=O)O)cc1NC(=S)NC(=O)c1ccc([N+](=O)[O-])c(C)c1	APJ antagonist 40 | APJ antag confirm inactive
O=C(c1ccc(Cl)cc1)N1CCCC(C(=O)N2CCCCC2)C1 (configuration not stated)	none
CSc1ccc(C(=S)N2CCN(C)CC2)cc1	none
O=C(Nc1ccc2c(c1)OCCO2)C1c2ccccc2OCC(=O)N1CCc1c[nH]c2ccccc12 (configuration not stated)	none (no result: APJ antagonist, APJ ag, CCR6 antag)
CCc1ccc(C(=O)NNc2ccc(Cl)cc2)cc1	APJ antagonist 51 | APJ antag confirm 60
Cc1ccc(C(=O)CC(=O)c2ccc(C(C)(C)C)cc2)cc1	none
